The sample as a whole holds a higher share of hits than the screen did.
HUVEC prolif 384 – inhibitors of human endothelial cell proliferation; HUVEC proliferation, CellTiter-Glo luminescence, 72 h; stronger effect = lower value; viability, % at 10 µM (by protocol); actives 1.1% (n = 86,000);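 active means viability at or below 30%; inactive means viability above 30%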;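 further: 100% = median luminescence of DMSO-only cell control wells on each plate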
H69AR inhibit – growth inhibitors of human H69AR lung tumor cells | H69AR lung tumor viability, ATP luminescence, 72 h; stronger effect = lower value | viability, % at 10 µM | actives 6% (n = 85,000) | AID 598;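 active means viability at or below 40%; inactive means viability above 40%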;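 further: multidrug resistant small cell line overexpressing MRP-1 efflux transporter; 100% = mean luminescence of untreated control wells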
bCat KO growth – beta-catenin-lacking colon tumor cell growth suppression; viability, % at 10 µM; HCT116 beta-catenin knockout viability, CellTiter-Glo, 60 h; stronger effect = lower value; actives 1.5% (n = 140,000);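 active means viability at or under a set limit, the compound median less 4 SD, cut at about 6% in these data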;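 further: 0% = Hyamine 1622 control at 20 µM and 100% = untreated cell control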
Lung fibro prol – blocks proliferation of human lung fibroblasts; LL 47 human lung fibroblast viability, ATP luminescence; stronger effect = lower value; actives 1.1% (n = 85,000); AID 719; viability, % at 10 µM;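 active means viability at or below 50% in the single dose screen; inactive means viability above 50%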;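 further: compound exposure lasted 72 h before the ATP readout; 100% = median luminescence of untreated cell-only wells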
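Test system: LL 47 human lung fibroblasts / Quantity: 1,150 cells in each well / Medium: IMEM growth medium with 15% fetal bovine serum / Incubation: 72 h compound exposure at 37 °C after overnight plating / Detection: CellTiter-Glo luminescence measuring cellular ATP / Read-out: % viability versus median cells-only luminescence / Benchmarks: cell-only wells, no compound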
Calb biofilm kill – kills Candida albicans biofilms. C. albicans biofilm + clotrimazole, Alamar Blue. inhibition, % at 6 µM. actives 0.14% (n = 85,000). AID 834;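 active means inhibition above 20%; inactive means inhibition below 20%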;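 further: preformed 24 hr biofilms exposed to compound for 48 hr; 0% = biofilm without compound and 100% = blank killed by clotrimazole plus chlorhexidine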
PTEN del growth – PTEN-deleted cell growth suppression; HCT116 PTEN-null viability, CellTiter-Glo, 60 h; stronger effect = lower value; viability, % at 10 µM; actives 1.2% (n = 140,000); AID 827;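 active means viability at or below a set limit, 4 SD under the median of all tested compounds, cut at about 3.7% in these data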;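 further: PTEN knockout HCT116 line with beta catenin targeted HCT116 as companion control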
Numbers without * were called inactive; / = no result given.

SMILES	HUVEC prolif 384	H69AR inhibit	bCat KO growth	Lung fibro prol	Calb biofilm kill	PTEN del growth
N#Cc1nc(N2CCCC2)nc(N2CCCC2)n1	89	85	11	77	-1	16
COCc1cc(CN2CCCC2)c(O)c2ncccc12	73	23*	6	3.3*	6	5
COCCNC(=O)/C=C/c1c(Cl)cccc1Cl	/	/	94	/	/	95
C/C=C(/C(=C/C)c1ccc(O)cc1)c1ccc(O)cc1	61	21*	60	90	4	60
Cc1csc(NC(=O)CN(C)S(=O)(=O)c2cccc3cccnc23)n1	106	88	87	104	5	88
Cc1ccc(NC(=O)COc2ccccc2CNC(C)(C)CC(C)(C)C)cc1	33	1.6*	1.4*	35*	4	1.8*
CCOC(=O)c1[nH]c(C)c(C(=O)N2CCN(c3ccccc3)CC2)c1C	104	104	92	94	9	94
COc1cc(C2C(C#N)=C(N)Oc3cc(N)ccc32)cc(OC)c1OC (stereo not given)	52	29*	22	51	1	16
Brc1cccc(-c2nnc(-c3ccccc3)o2)c1	92	80	88	103	0	88
Cc1ccccc1NC(=O)/C=C/c1ccc([N+](=O)[O-])s1	/	/	2.0*	/	/	1.4*
COc1ccc(NCc2nnc(SCc3ccc(Cl)cc3)n2-c2ccccc2)cc1	/	/	43	/	/	44
Cc1cc2oc3c(c(=O)c2cc1C)C(c1cccc(Br)c1)N(Cc1ccco1)C3=O (stereo not given)	40	4.5*	1.8*	54	1	1.4*
Cc1ccc(S(=O)(=O)Nc2ccc(=O)n(Cc3ccc(Cl)c(Cl)c3)c2)cc1	/	/	86	/	/	82
Cc1nn(-c2ccccc2)c(N2CCCC2)c1/C=N/NC(=S)Nc1ccccc1F	/	/	49	/	/	36
Cc1cc(C)n2nc3nc4c(cc3c2n1)CCCC4	87	78	92	95	2	88
COc1ccc(OC)c(NC(=O)CN(c2ccc(C)cc2)S(=O)(=O)c2c(C)noc2C)c1	91	74	91	94	-2	81
COc1cc(C(=O)Nc2nc(OC)c(-c3ccccc3)c(OC)n2)cc(OC)c1OC	64	32*	88	85	2	92
O=C1C(Cl)=C(Nc2ccccc2)C(=O)c2ccccc21	/	/	1.1*	/	/	1.0*
Cc1cc(N2CCC(C)CC2)nc(SCC(=O)c2ccccc2)n1	88	40*	72	92	8	78
CCC(C)N1CC(O)=C(c2nc3ccccc3[nH]2)C1=N (stereo not given)	93	91	78	106	1	75
Nc1cc(C(=O)O)c(Oc2ccc(Cl)cc2Cl)cc1C(=O)O	/	/	98	/	/	95
Cc1cccc(N2CCN(C(=O)C(Cc3ccccc3)n3cccc3)CC2)c1C (stereo not given)	94	23*	35	93	3	44
COc1ccc(NC(=O)CCCn2c(=O)c3sccc3n(Cc3ccccc3C)c2=O)cc1	/	/	81	/	/	95
CCn1c(CNc2nc3ccccc3n2C(C)C)nc2ccccc21	92	87	78	87	1	81
CCOC(=O)CSc1nc2cc(C)ccc2cc1C#N	78	34*	62	83	-5	47
SMILES	HUVEC prolif 384	H69AR inhibit	bCat KO growth	Lung fibro prol	Calb biofilm kill	PTEN del growth
COc1ccc(-c2cc(C3CC3)nc(SCC(=O)c3cccs3)c2C#N)cc1	/	/	74	/	/	81
c1ccc(-c2cccc(-c3ccccn3)n2)nc1	10*	8.8*	15	29*	10	17
O=C(Nc1ccc2nc(-c3cccnc3)[nH]c2c1)c1ccco1	114	73	103	98	1	103
COCCCn1c(SCC(=O)Nc2ccc(C(=O)OC)cc2)nc2ccccc2c1=O	109	92	87	102	1	92
CCOC(=O)c1ccc(NC(=S)NC(=O)COc2ccccc2)cc1	/	/	94	/	/	95
CCc1ccc(N(C)S(=O)(=O)c2ccc3[nH]cc(C(=O)NCCN4CCOCC4)c(=O)c3c2)cc1	90	75	83	94	46*	87
COc1cccc(C(=O)NC(=S)Nc2nnn(C)n2)c1	/	/	98	/	/	95
Cc1ccc2c(c1)CCCN2C(=O)c1ccoc1C	85	34*	87	103	8	86
Cc1ccc(C(=O)c2c(C)oc3c2C(=O)C(=O)c2ccccc2-3)cc1	57	1.0*	0.8*	2.1*	10	1.1*
CCc1ccc2[nH]c(=O)c(CN(CCCN3CCOCC3)C(=O)Nc3ccccc3)cc2c1	73	65	61	95	4	56
CC(C)N1C/C(=C/c2cccnc2)C(=O)/C(=C/c2cccnc2)C1	/	/	52	/	/	58
CCOC(=O)c1c(NC(=O)CSc2nc(C)cc(C)c2C#N)sc(C(C)=O)c1C	38	19*	104	59	3	108
C=CCN(CC=C)S(=O)(=O)c1ccc2nc(NC(=O)C(C)C)sc2c1	26*	14*	105	51	9	101
COc1ccccc1NC(=O)c1ccc(NC(=O)CSc2ncn[nH]2)cc1	/	/	92	/	/	94
O=C(Nc1cccc(-c2nnc(-c3ccccc3)o2)c1)C1CCCCC1	68	19*	61	96	5	23
COc1cc(C(=O)Oc2c(CN3CCOCC3)cc(Cl)c3cccnc23)cc(OC)c1OC	82	2.1*	2.4*	4.7*	-5	1.5*
CCCCOc1ccc(NC(=S)Nc2cc(C)nc(SCCCC)n2)cc1	/	/	70	/	/	86
CCN(CC)c1ccc2cc(-c3nc(-c4ccc(OC)cc4)cs3)c(=O)oc2c1	/	/	91	/	/	91
CC1=CC(=O)C=C(C)C1=NOC(=O)c1cccc([N+](=O)[O-])c1	104	77	88	103	86*	87
CCCN(Cc1cc2ccc(C)cc2[nH]c1=O)S(=O)(=O)c1ccccc1	109	49	89	102	7	80
CC1CCCN(CCOCCOc2ccc(Cl)cc2Br)C1 (stereo not given)	/	/	5.3*	/	/	8
CCN(CC)S(=O)(=O)c1ccc(N2CCOCC2)c(NC(=O)C23CC4CC(CC(Cl)(C4)C2)C3)c1	/	/	76	/	/	65
C=CCn1c(SCc2c(C)noc2C)nc2sc3c(c2c1=O)CCCCC3	36	55	34	70	5	55
C=CCc1ccc(OCC(O)CN2CCCCC2)c(OC)c1 (stereo not given)	91	83	106	101	4	108
Cn1c2ccccc2c2c(C(=O)N3CCN(c4ccccc4)CC3)cn(C3CCCC3)c(=O)c21	72	72	78	100	1	64
CCCN(CCC)C(=O)C1CCN(c2cc(C)nc3c(-c4ccc(OC)c(OC)c4)c(C)nn23)CC1	94	34*	72	95	3	72
Cc1ccc(-c2csc3ncnc(Sc4nnc(CN5CCCCCC5=O)o4)c23)cc1	61	-0.2*	1.9*	31*	-2	1.7*

Assay outcomes deposited in PubChem BioAssay by several laboratories.
